Published values collected from several papers.
Each line is one published result; the experiments were not run side by side.
Target: Dual specificity protein kinase CLK4 (CLK4, Homo sapiens, UniProt Q9HAZ1)

For `O=C(c1ccc(Nc2ncc(Cl)c(-c3ccc(Cl)s3)n2)cc1)N1CCC(N2CCCC2)CC1`, the remaining binding was 2.1% (binding; competition with immobilised ligand; 1 µM).
`O=C(NCC1CCOCC1)c1n[nH]cc1NC(=O)c1c(F)cccc1F` gave a remaining binding of 32% (binding; competition with immobilised ligand; 1 µM).
With `CC1=C(C#N)C(c2ccc3c(c2)c(NC(=O)c2ccccc2C)nn3C)C(C#N)=C(C)N1` the remaining binding was 76% (cell-free assay; competition with immobilised ligand; 1 µM).
For `C=CC(=O)N1CCC(C(=O)NCC(=O)N2CCN(c3nc(-c4cnc(N)nc4C(F)F)nc(N4CCOCC4)n3)CC2)CC1`, the remaining binding was 100% (binding; competition with immobilised ligand; 1 µM).
With `Cc1cnn2ncc(-c3ccnc(N(C)C)n3)c2c1` the remaining binding was 9.7% (binding; 1 µM).
With `FC(F)(F)Oc1cccc(-c2cnc3ccc(-c4ccncc4)nn23)c1` the remaining binding was 7.8% (cell-free assay; competition with immobilised ligand; 5 µM).
The remaining binding of `CC(C)(O)c1cncc(-c2nc3ccc(F)cc3n2C2CC2)c1` is reported as 54% (cell-free assay; competition with immobilised ligand; 1 µM).
For `N[C@H]1CCN(c2nccc(-c3cnn4ncccc34)n2)C1`, the remaining binding was 22% (binding; 1 µM).
For `CO[C@@H](C)c1c(Nc2ccc([C@H](N(C)C(=O)C3CCS(=O)(=O)CC3)C(F)(F)F)cc2)cnc2cc(Cl)nn12`, the remaining binding was 94% (cell-free assay; competition with immobilised ligand; 1 µM).
`O=C(NCCCN1CCOCC1)c1ccc(Nc2nccc(-c3cc4ccccc4s3)n2)cc1` gave a remaining binding of 11% (binding; competition with immobilised ligand; 1 µM).
With `CN(C)c1nccc(-c2cnn3ncccc23)n1` the remaining binding was 5.9% (binding; 1 µM).
With `O=C(N1CCS(=O)(=O)CC1)N1C[C@H](c2ccc(OC(F)(F)F)cc2)C[C@H](c2nc(C3CC3)no2)C1` the remaining binding was 100% (cell-free assay; competition with immobilised ligand; 1 µM).
`CN(C)c1ncc(F)c(-c2cnn3ncccc23)n1` gave a remaining binding of 61% (binding; 1 µM).
For `C[C@@H](c1ccc(-n2cnc3c(N)ncnc32)cc1)N1CCc2nn(C)c(Cc3ccccc3)c2C1=O`, the remaining binding was 100% (binding; competition with immobilised ligand; 0.1 µM).
The remaining binding of `O=C(c1ccc(Nc2ncc(Cl)c(-c3cc4ccccc4s3)n2)cc1)N1CCC(N2CCCC2)CC1` is reported as 0% (binding; competition with immobilised ligand; 1 µM).
`c1cnn2ncc(-c3ccnc(N4CCC45COC5)n3)c2c1` has a remaining binding of 6.2% (binding; 1 µM).
`COc1cnc(Nc2cccc(S(N)(=O)=O)c2)nc1N1CCN(c2ccccc2)CC1` gave a remaining binding of 100% (binding; competition with immobilised ligand; 1 µM).
With `Cc1noc([C@H]2C[C@@H](c3ccc(C(F)(F)F)cc3)CN(C(=O)N3CCS(=O)(=O)C3)C2)n1` the remaining binding was 83% (cell-free assay; competition with immobilised ligand; 1 µM).
The remaining binding of `CN(c1nccc(-c2cnn3ncccc23)n1)C1CC1` is reported as 70% (binding; 1 µM).
The remaining binding of `COc1ncc2cc3ccccc3nc2c1C#N` is reported as 86% (cell-free assay; competition with immobilised ligand; 5 µM).
For `O=S(=O)(NC1CCC(c2cc(F)ccc2F)(S(=O)(=O)c2ccc(Cl)cc2)CC1)C(F)(F)F` (stereo not shown), the remaining binding was 84% (cell-free assay; competition with immobilised ligand; 1 µM).
The remaining binding of `C[C@H]1CCN(c2nccc(-c3cnn4ncccc34)n2)C1` is reported as 9.9% (binding; 1 µM).
